In ChEMBL document CHEMBL1129426, “5-Lipoxygenase inhibitors: synthesis and structure-activity relationships of a series of 1-aryl-2H,4H-tetrahydro-1,2,4-triazin-3-ones” (J Med Chem, 1996):
Active and inactive are the calls of the source. The calls are words filed in the database; no cut-off is given here.

Experiments:
[1] = Plasma Tmax in rat (PO dose); type: ADME, organism-based
Procedure, shortened: (§1)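 Rats dosed by oral gavage at 200 µmol/kg. Tail-vein blood drawn at about 1 h intervals; plasma analysed by HPLC. Mean of data from two animals.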

[2] = Plasma Cmax in rat (PO dose); type: ADME, organism-based; set-up: route oral; procedure, shortened: as §1
[3] = target: T1, Polyunsaturated fatty acid 5-lipoxygenase (Homo sapiens, UniProt P09917); assay: In vitro 5-lipoxygenase inhibitory activity against calcium ionophore (A23187) induced LTB4 formation in human whole blood.
T1 sequence (P09917 whole entry): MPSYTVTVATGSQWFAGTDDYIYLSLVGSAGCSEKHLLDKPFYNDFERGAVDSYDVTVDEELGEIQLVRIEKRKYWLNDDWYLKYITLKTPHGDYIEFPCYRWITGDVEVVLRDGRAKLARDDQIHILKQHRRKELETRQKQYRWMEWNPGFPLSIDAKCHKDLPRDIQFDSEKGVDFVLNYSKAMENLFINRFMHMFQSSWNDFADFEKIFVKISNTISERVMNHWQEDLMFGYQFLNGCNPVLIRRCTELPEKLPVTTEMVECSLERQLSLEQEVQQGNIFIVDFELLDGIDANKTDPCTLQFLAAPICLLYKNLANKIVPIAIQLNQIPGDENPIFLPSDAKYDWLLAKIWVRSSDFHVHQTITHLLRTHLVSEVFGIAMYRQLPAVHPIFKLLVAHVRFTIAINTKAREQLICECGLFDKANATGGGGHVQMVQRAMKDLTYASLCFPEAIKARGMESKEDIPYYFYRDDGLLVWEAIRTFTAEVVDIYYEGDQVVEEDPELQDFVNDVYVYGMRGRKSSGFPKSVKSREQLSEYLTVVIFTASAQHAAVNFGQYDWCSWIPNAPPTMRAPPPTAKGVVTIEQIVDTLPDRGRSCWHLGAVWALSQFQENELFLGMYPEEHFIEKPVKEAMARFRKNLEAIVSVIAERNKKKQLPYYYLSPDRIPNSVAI

[4] = test system: Rattus norvegicus; assay: In vivo inhibition of rat anaphylaxis LTE4 leukotriene formation from peritoneal fluids, 1 hr after an oral dose of 200 uM/kg; type: functional
Procedure, shortened: (§2)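 Rats given 200 µmol/kg orally 1 h before antibody-antigen challenge inducing peritoneal leukotriene biosynthesis; LTE4 in peritoneal fluid measured. Mean of eight rats; percent inhibition versus control group mean; significance by one-way ANOVA with Tukey's multiple comparison.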

[5] = target: T2, Polyunsaturated fatty acid 5-lipoxygenase (Rattus norvegicus, UniProt P12527); assay: Inhibition of 5-lipoxygenase catalysis in rat basophilic leukemia (RBL) cells by measuring 5-HETE product formation; type: cell-based, RBL-1
T2 sequence (P12527 whole entry): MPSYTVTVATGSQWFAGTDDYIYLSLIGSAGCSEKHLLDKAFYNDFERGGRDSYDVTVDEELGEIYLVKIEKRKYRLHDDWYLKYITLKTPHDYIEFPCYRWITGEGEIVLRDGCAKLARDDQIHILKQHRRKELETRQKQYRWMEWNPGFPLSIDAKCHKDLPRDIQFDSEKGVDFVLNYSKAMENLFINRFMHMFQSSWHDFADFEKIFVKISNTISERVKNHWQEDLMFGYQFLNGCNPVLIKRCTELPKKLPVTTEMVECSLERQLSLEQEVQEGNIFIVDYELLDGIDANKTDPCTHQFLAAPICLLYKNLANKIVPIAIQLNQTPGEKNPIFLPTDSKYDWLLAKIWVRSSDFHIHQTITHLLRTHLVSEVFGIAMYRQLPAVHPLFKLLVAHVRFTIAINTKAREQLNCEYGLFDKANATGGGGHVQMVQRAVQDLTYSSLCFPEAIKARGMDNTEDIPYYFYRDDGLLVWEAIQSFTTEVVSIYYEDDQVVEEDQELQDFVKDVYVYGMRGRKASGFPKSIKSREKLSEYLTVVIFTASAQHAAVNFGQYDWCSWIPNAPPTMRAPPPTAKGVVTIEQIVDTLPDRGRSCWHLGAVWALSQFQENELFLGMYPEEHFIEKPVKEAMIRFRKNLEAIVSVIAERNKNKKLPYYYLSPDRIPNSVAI
Procedure, shortened: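 Crude 20000g supernatant from sonicated rat basophilic leukemia cells used as 5-LO source; 5-HETE product formation measured.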

[6] = test system: Rattus norvegicus; assay: In vivo inhibition of rat anaphylaxis leukotriene formation from peritoneal fluids, 1 hr after an oral dose of 200 uM/Kg; type: functional; procedure, shortened: as §2
[7] = test system: Rattus norvegicus; assay: In vivo inhibition of rat anaphylaxis leukotriene formation from peritoneal fluids, 1 hr after an oral dose of 200 uM/Kg; Not significant; type: functional, organism-based; procedure, shortened: as §2

SMILES | Tmax [1] | Cmax [2] | IC50 [3] | IC50 [5] | Inhibition [4] | ED50 [6] | ED50 [7]
CSc1cccc(N2CCNC(=O)N2)c1 | 1 h | 26 µM | 2.2 µM |  | 73% |  | 
CC1CN(c2cccc(F)c2)NC(=O)N1 (configuration not stated) | 7.2 h | 70.2 µM | 1.8 µM | 6.3 µM | 60% |  | 
Nc1cccc(N2CCNC(=O)N2)c1 | 1.1 h | 95 µM |  | 178 µM |  |  | 
CCc1cccc(N2CCNC(=O)N2)c1 | 1.1 h | 32 µM |  |  |  | 24 mg/kg | 
O=C1NCCN(c2cccc(Cl)c2)N1 | 2 h | 59 µM | 2.1 µM | 5.3 µM |  | 18 mg/kg | 
CC1CN(c2cccc(-c3cccs3)c2)NC(=O)N1 (configuration not stated) | 4 h | 1 µM | 5.5 µM | 2.8 µM |  |  | 
Cc1cccc(N2CC(C)N(O)C(=O)N2)c1 (configuration not stated) |  |  | 4.8 µM | 8.4 µM |  |  | 
Cc1cccc(N2CC(C)NC(=O)N2)n1 (configuration not stated) | 1 h | 125 µM | 1.7 µM | 3.8 µM |  |  | 
O=C1NCCN(c2cccc(O)c2)N1 |  |  |  | 32 µM |  |  | 
O=C1NN(c2ccccc2)CCN1Cc1ccccc1 |  |  |  | 8.3 µM |  |  | 
CC1CN(c2cccc(-c3ccco3)c2)NC(=O)N1 (configuration not stated) | 1 h | 7 µM | 8.4 µM | 4.8 µM |  |  | inactive
CCCCC1CN(c2ccccc2)NC(=O)N1 (configuration not stated) | 1 h | 8 µM |  | 1.5 µM | 42% |  | 
O=C1NCCN(c2cccc(-c3cccs3)n2)N1 |  |  | 37 µM | 8.2 µM |  |  | 
CC1CN(c2cccc(Br)n2)NC(=O)N1 (configuration not stated) | 2 h | 21 µM | 3.1 µM |  | 57% |  | 
CON1C(=O)NN(c2ccccc2)CC1C (configuration not stated) |  |  |  | 22 µM |  |  | 
O=C1NCCN(c2nc3ccccc3s2)N1 | 2 h | 123 µM |  | 32 µM |  |  | 
O=C1NCCN(c2ccnc3cc(Cl)ccc23)N1 | 4 h | 85 µM |  | 32 µM |  |  | 
CC1CN(c2cccc(Cl)c2)NC(=O)N1 (configuration not stated) | 4 h | 31 µM | 2.7 µM | 2.7 µM | 40% |  | 
O=C1NCCN(c2ccccn2)N1 | 1 h | 184 µM | 8.6 µM |  |  | 8 mg/kg | 
O=C1NCCN(c2cccc(OCc3ccccc3)c2)N1 | 1 h | 2.5 µM | 0.2 µM | 1.1 µM | 14% |  | 
CCC1CN(c2ccccc2)NC(=O)N1 (configuration not stated) | 1.2 h | 59 µM | 3.8 µM |  |  | 24 mg/kg | 

SMILES | Tmax [1] | Cmax [2] | IC50 [3] | IC50 [5] | Inhibition [4] | ED50 [6] | ED50 [7]
COCCOCC1CN(c2ccccc2)NC(=O)N1 (configuration not stated) |  |  | 24 µM | 14 µM |  |  | 
O=C1NC(Oc2ccccc2)CN(c2ccccc2)N1 (configuration not stated) |  |  | 2.6 µM |  |  |  | inactive
O=C1NCCN(c2cnc3ccccc3c2)N1 | 1 h | 58 µM |  | 32 µM |  |  | 
O=C1NCCN(c2cccc([N+](=O)[O-])c2)N1 | 2 h | 62 µM |  | 49 µM |  |  | 
O=C1NCCN(c2cccnc2)N1 |  |  |  | 32 µM |  |  | 
CN1CCN(c2ccccc2)NC1=O |  |  |  | 32 µM |  |  | 
O=C1NCCN(c2cccc(-c3ccncc3)c2)N1 |  |  |  | 30 µM |  |  | 
O=C1NCCN(c2cccc(Br)c2)N1 | 4.2 h | 35 µM |  |  | 46% |  | 
Cc1ccccc1N1CCNC(=O)N1 | 2.1 h | 78 µM |  | 386 µM |  |  | inactive
COc1cccc(N2CCNC(=O)N2)n1 | 1 h | 101 µM | 3.5 µM | 9.5 µM | 26% |  | 
O=C1NCCN(c2cc(F)cc(F)c2)N1 | 2 h | 64 µM | 4.6 µM | 8.9 µM | 59% |  | 
O=C1NCCN(c2cccc(C(F)(F)F)c2)N1 | 4.1 h | 24 µM |  |  | 40% |  | 
CC1CN(c2cccc(F)n2)NC(=O)N1 (configuration not stated) |  |  | 6 µM | 6.6 µM |  |  | 
Cc1ccc(N2CCNC(=O)N2)cc1 | 1.1 h | 105 µM |  | 300 µM |  |  | 
Cc1cccc(N2CCNC(=O)N2)n1 | 1 h | 99 µM | 7.9 µM | 5.5 µM |  | 17 mg/kg | 
Cc1cccc(N2CC(C)NC(=O)N2)c1 (configuration not stated) | 2.2 h | 44 µM |  | 1.3 µM | 43% |  | 
O=C1NCCN(c2ccncc2)N1 |  |  |  | 32 µM |  |  | 
O=C1NCCN(c2cccc(Br)n2)N1 | 1 h | 79 µM | 4.6 µM | 3.5 µM |  | 41 mg/kg | 
CC1CN(c2ccccc2)NC(=O)N1O (configuration not stated) |  |  | 13 µM | 6 µM |  |  | 
O=C1NC(Oc2ccc(F)cc2)CN(c2ccccc2)N1 (configuration not stated) |  |  | 2.6 µM |  |  |  | inactive

The next lines start with results.

Tmax [1] | Cmax [2] | IC50 [3] | IC50 [5] | SMILES | Inhibition [4] | ED50 [6] | ED50 [7]
 |  | 3.6 µM |  | CC1CN(c2cccc(Cl)c2)NC(=O)N1O (configuration not stated) |  |  | 
 |  |  | 30 µM | O=C1NCCN(c2cccc(-c3ccccn3)c2)N1 |  |  | 
1.2 h | 72 µM |  | 47 µM | COc1cccc(N2CCNC(=O)N2)c1 | 44% |  | 
2 h | 48 µM | 20 µM | 6.8 µM | CC(C)C1CN(c2ccccc2)NC(=O)N1 (configuration not stated) |  | 59 mg/kg | 
1 h | 2 µM | 5.3 µM | 4.9 µM | O=C1NCCN(c2cccc(-c3ccsc3)c2)N1 |  |  | 
2 h | 48 µM | 1.6 µM | 3.5 µM | CC1CN(c2cccc(Cl)n2)NC(=O)N1 (configuration not stated) |  |  | inactive
 |  |  | 32 µM | O=C1NCCN(c2nc3ccccc3o2)N1 |  |  | 
7.2 h | 26 µM | 5.2 µM | 2.6 µM | CC1CN(c2cccc(Br)c2)NC(=O)N1 (configuration not stated) | 54% |  | 
2.2 h | 20 µM |  | 6.8 µM | CC1(C)CN(c2ccccc2)NC(=O)N1 |  |  | inactive
 |  |  | 32 µM | CCN1CCN(c2ccccc2)NC1=O |  |  | 
1 h | 85 µM | 7.1 µM | 5.5 µM | COc1cccc(N2CC(C)NC(=O)N2)n1 (configuration not stated) |  |  | 
 |  | 3 µM | 9.1 µM | O=C1NCCN(c2cccc(F)n2)N1 |  |  | 
 |  | > 50 µM | 6 µM | O=C1NCCN(c2cccc(-c3ccccn3)n2)N1 |  |  | 
1 h | 108 µM |  |  | O=C1NCCN(c2cccc(F)c2)N1 | 38% |  | 
1.1 h | 98 µM | 2 µM |  | Cc1cccc(N2CCNC(=O)N2)c1 |  | 18 mg/kg | 
4 h | 20 µM |  |  | Cc1cc(C)cc(N2CCNC(=O)N2)c1 | 46% |  | 
2 h | 141 µM | 5.8 µM | 11 µM | CC1CN(c2ccccc2)NC(=O)N1 (configuration not stated) |  | 13 mg/kg | 
1 h | 3 µM | 8.8 µM | 2.1 µM | O=C1NCCN(c2cccc(-c3cccs3)c2)N1 |  |  | 
2 h | 122 µM | 4.8 µM | 5.6 µM | O=C1NCCN(c2cccc(Cl)n2)N1 |  | 16 mg/kg | 
